Test results from ChEMBL document CHEMBL1123348, “Characterization of the neurotoxic potential of m-methoxy-MPTP and the use of its N-ethyl analogue as a means of avoiding exposure to a possible Parkinsonism-causing agent” (J Med Chem, 1986).
Several values for one entry are separate records, joined by “and”; a condition that tells them apart may be missing. Equal entries are not always repeated.

How the values were obtained:
Type in all cases: functional, organism-based
[1] = tested on: Mus musculus; experiment: Tested for the concentration of DOPAC (dihydroxyphenyl-acetic acid) in striatum of mouse brain one week after four daily injections at dose of 20 mg/kg; design: dose 20 mg/kg
Outline: (§1)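 Male CRL/CFW mice received subcutaneous injections daily for 4 days. Animals were killed 7 days after the last dose. Brains were removed rapidly, and striata were dissected, frozen on dry ice and stored at -15 °C until analysis of dopamine, DOPAC and HVA. Values are means ± standard errors for 6 mice/group.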

[2] = tested on: Mus musculus; experiment: Tested for the concentration of HVA in striatum of mouse brain one week after four daily injections at dose of 20 mg/kg; design: dose 20 mg/kg; outline: as §1
[3] = tested on: Mus musculus; experiment: Tested for the concentration of HVA in striatum of mouse brain one week after four daily injections at doses of 20 mg/kg; design: dose 20 mg/kg; outline: as §1
[4] = tested on: Mus musculus; experiment: Tested for the concentration of dopamine in striatum of mouse brain one week after four daily injections at 20 mg/kg dose; design: dose 20 mg/kg; outline: as §1
[5] = tested on: Mus musculus; experiment: Tested for the concentration of DOPAC (dihydroxyphenyl-acetic acid) in striatum of mouse brain one week after four daily injections at a dosage of 80 mg/kg; design: dose 80 mg/kg; outline: as §1
[6] = tested on: Mus musculus; experiment: Tested for the concentration of DOPAC (dihydroxyphenyl-acetic acid) in striatum of mouse brain one week after four daily injections at dose of 40 mg/kg; design: dose 40 mg/kg; outline: as §1
[7] = tested on: Mus musculus; experiment: Tested for the concentration of DOPAC (dihydroxyphenyl-acetic acid) in striatum of mouse brain one week after four daily injections at dose of 80 mg/kg; design: dose 80 mg/kg; outline: as §1
[8] = tested on: Mus musculus; experiment: Tested for the concentration of HVA in striatum of mouse brain one week after four daily injections at a dosage of 80 mg/kg; design: dose 80 mg/kg; outline: as §1
[9] = tested on: Mus musculus; experiment: Tested for the concentration of HVA in striatum of mouse brain one week after four daily injections at dose of 40 mg/kg; design: dose 40 mg/kg; outline: as §1
[10] = tested on: Mus musculus; experiment: Tested for the concentration of HVA in striatum of mouse brain one week after four daily injections at dose of 80 mg/kg; design: dose 80 mg/kg; outline: as §1
[11] = tested on: Mus musculus; experiment: Tested for the concentration of dopamine in striatum of mouse brain one week after four daily injections at 80 mg/kg dose; design: dose 80 mg/kg; outline: as §1
[12] = tested on: Mus musculus; experiment: Tested for the concentration of dopamine in striatum of mouse brain one week after four daily injections at 80 mg/kg of the compound; design: dose 80 mg/kg; outline: as §1
[13] = tested on: Mus musculus; experiment: Tested for the concentration of dopamine in striatum of mouse brain one week after four daily injections at 40 mg/kg dose; design: dose 40 mg/kg; outline: as §1

Row | Structure (SMILES) | Concentration [1] | Concentration [2] [nM/g] | Concentration [3] [nM/g] | Concentration [4] | Concentration [5] [nM/g] | Concentration [6] [nM/g] | Concentration [7] [nM/g] | Concentration [8] [nM/g] | Concentration [9] [nM/g] | Concentration [10] [nM/g] | Concentration [11] [nM/g] | Concentration [12] [nM/g] | Concentration [13] [nM/g]
1 | CCN1CC=C(c2cccc(OC)c2)CC1 | 4.6 nM/g and 5.55 nM/g | 6.38 | 5.46 | 62.7 nM/g and 82.1 nM/g | – | – | – | – | – | – | – | – | –
2 | COc1cccc(C2=CCN(C)CC2)c1 | 5.09 nM/g | – | 8.07 | 84.8 nM/g | 0.9 | 2.93 | 1.38 | 2.41 | 5.66 | 2.97 | 15.9 | 7.9 | 38.1
